≈ marks a conversion by molar mass, not a printed value. Calls of active or inactive are those of the source. The rule behind the calls is not given here.
Assays:
Human alphaherpesvirus 1 [1] = assay: Antiviral activity against Herpes simplex type 1 VR-260 infected in African green monkey Vero cells assessed as inhibition of virus-induced plaque formation/cytopathogenicity; type: functional; settings: Human alphaherpesvirus 1, VR-260, Vero; read-out: ID50 (the source's name)
Outline: (§1)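 Cell monolayers infected at MOI 0.1 and treated with compound at 25 to 200 μg/mL. Compounds dissolved in DMSO, diluted in maintenance medium (DMEM, 2% heat-inactivated FCS), final DMSO at most 0.01%. Acyclovir is the reference. ID50 is the concentration giving 50% reduction of plaque formation or virus-induced cytopathogenicity, from dose–response curves by linear regression. Values are the mean of three separate assays.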

[2] = Cytotoxicity against African green monkey Vero cells after 24 hrs by MTT assay; type: cell-based; settings: chlorocebus sabaeus
Echovirus E9 = assay: Antiviral activity against Human echovirus type 9 VR-1050 infected in African green monkey Vero cells assessed as inhibition of virus-induced plaque formation/cytopathogenicity; type: functional; settings: Enterovirus B, VR-1050, Vero; read-out: ID50 (the source's name); outline: as §1
Coxsackievirus B3 = assay: Antiviral activity against Coxsackie type B3 virus VR-1034 infected in African green monkey Vero cells assessed as inhibition of virus-induced plaque formation/cytopathogenicity; type: functional; settings: Enterovirus B, VR-1034, Vero; read-out: ID50 (the source's name); outline: as §1
[3] = tested on: Human poliovirus 1 strain Sabin; assay: Antiviral activity against Poliovirus type 1 Sabin VR-1562 infected in African green monkey Vero cells assessed as inhibition of virus-induced plaque formation/cytopathogenicity; type: functional; settings: Enterovirus C, VR-1562, Vero; read-out: ID50 (the source's name); outline: as §1
Cytomegalovirus = assay: Antiviral activity against Cytomegalovirus VR-538 infected in human HFF1 cells assessed as inhibition of virus-induced plaque formation/cytopathogenicity; type: functional; settings: Human betaherpesvirus 5, VR-538, HFF-1; read-out: ID50 (the source's name); outline: as §1
[4] = Cytotoxicity against human Hep2 cells after 24 hrs by MTT assay; type: cell-based, HEp-2
Human adenovirus 2 = assay: Antiviral activity against Adenovirus type 2 VR-1080 infected in human Hep2 cells assessed as inhibition of virus-induced plaque formation/cytopathogenicity; type: functional; settings: Human mastadenovirus C, VR-1080, HEp-2; read-out: ID50 (the source's name); outline: as §1
Human adenovirus 5 = assay: Antiviral activity against Adenovirus type 5 VR-1523 infected in human Hep2 cells assessed as inhibition of virus-induced plaque formation/cytopathogenicity; type: functional; settings: Human mastadenovirus C, VR-1523, HEp-2; read-out: ID50 (the source's name); outline: as §1
[5] = Cytotoxicity against human HFF1 cells after 24 hrs by MTT assay; type: cell-based, HFF-1
Human alphaherpesvirus 2 = assay: Antiviral activity against Herpes simplex type 2 VR-734 infected in African green monkey Vero cells assessed as inhibition of virus-induced plaque formation/cytopathogenicity; type: functional; settings: Human alphaherpesvirus 2, VR-734, Vero; read-out: ID50 (the source's name); outline: as §1
Human alphaherpesvirus 1 [6] = assay: Antiviral activity against Herpes simplex type 1 VR-260 infected in African green monkey Vero cells assessed as protection of host cells from viral infection […] by plaque assay; type: functional, organism-based
Human alphaherpesvirus 1 [7] = assay: Antiviral activity against Herpes simplex type 1 VR-260 infected in African green monkey Vero cells assessed as reduction of virus yield at 5 times ID50 treated 2 hrs after virus adsorption period measured after 12 hrs by plaque assay; type: functional, organism-based
Outline: (§2)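 Confluent Vero monolayers infected with HSV-1 at MOI 0.1, 2 h adsorption at 4 °C for synchronous replication. Inoculum then removed and fresh medium with or without compound added at various times after adsorption. Incubation at 37 °C for 12 h, cultures frozen, virus yield titrated by plaque assay. Mean ± SEM of three separate assays.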

Human alphaherpesvirus 1 [8] = assay: Inhibition of Herpes simplex type 1 VR-260 adsorption in African green monkey Vero cells assessed as cell-associated viral activity at 5 times ID50 after 120 mins by plaque assay; type: functional, organism-based
Outline: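 Infective center assay. HSV-1 (10⁶ PFU/mL) preincubated 60 min at 37 °C with compound, chilled to 4 °C, then added to a Vero suspension (10⁶ cells/mL) precooled ≥1 h at 4 °C. Adsorption for 120 min at 4 °C. Cells washed three times with cold DMEM, serially diluted and plaque assayed for cell-associated virus.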

Human alphaherpesvirus 1 [9] = assay: Antiviral activity against Herpes simplex type 1 VR-260 infected in African green monkey Vero cells assessed as inhibition of virus replication at 5 times ID50 treated 2 hrs after virus adsorption period measured after 12 hrs by plaque assay; type: functional, organism-based; outline: as §2
Human alphaherpesvirus 1 [10] = assay: Antiviral activity against Herpes simplex type 1 VR-260 infected in African green monkey Vero cells assessed as inhibition of virus replication at 5 times ID50 treated 1 hr after virus adsorption period measured after 12 hrs by plaque assay; type: functional, organism-based; outline: as §2
Human alphaherpesvirus 1 [11] = assay: Antiviral activity against Herpes simplex type 1 VR-260 infected in African green monkey Vero cells assessed as virucidal activity at 5 times ID50 after 1 hr by plaque assay; type: functional, organism-based
Outline: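 HSV-1 suspension (10⁶ PFU/mL) mixed 1:1 by volume with DMEM containing compound at 5× ID50, held 1 h at 37 °C. Residual infectivity measured by plaque assay on Vero cells after diluting below the inhibitory concentration.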

| SMILES | IC50 (Human alphaherpesvirus 1 [1]) [µg/mL] | CC50 at 24 h [2] [µg/mL] | IC50 (Echovirus E9) [µg/mL] | IC50 (Coxsackievirus B3) [µg/mL] | IC50 [3] [µg/mL] | IC50 (Cytomegalovirus) [µg/mL] | CC50 at 24 h [4] [µg/mL] | IC50 (Human adenovirus 2) [µg/mL] | IC50 (Human adenovirus 5) [µg/mL] | CC50 at 24 h [5] [µg/mL] | IC50 (Human alphaherpesvirus 2) [µg/mL] | Activity (Human alphaherpesvirus 1 [6]) | Activity (Human alphaherpesvirus 1 [7]) | inhibition (Human alphaherpesvirus 1 [8]) | Activity (Human alphaherpesvirus 1 [9]) | Activity (Human alphaherpesvirus 1 [10]) | Activity (Human alphaherpesvirus 1 [11]) |
| --- | --- | --- | --- | --- | --- | --- | --- | --- | --- | --- | --- | --- | --- | --- | --- | --- | --- |
| O=C(O)CCc1ccc(O)c(O)c1 [DIHYDROCAFFEIC ACID] | > 200 | > 200 | > 200 | > 200 | > 200 | > 200 | > 200 | > 200 | > 200 | > 200 |  |  |  |  |  |  |  |
| CCCOC(=O)CCc1ccc(O)c(O)c1 | > 200 | > 200 | > 200 | > 200 | > 200 |  | > 200 | > 200 | > 200 |  |  |  |  |  |  |  |  |
| CC(=O)OCCc1ccc(O)c(O)c1 | 20 (≈ 102 µM) | 100 (≈ 510 µM) | > 100 | 50 (≈ 255 µM) | > 100 | > 50 | 50 (≈ 255 µM) | > 50 | > 50 | 50 (≈ 255 µM) | 40 (≈ 204 µM) |  |  |  |  |  |  |
| CCC(=O)OCCc1ccc(O)c(O)c1 | 20 (≈ 95.1 µM) | 40 (≈ 190 µM) | > 40 | > 40 | > 40 | > 40 | 40 (≈ 190 µM) | > 40 | > 40 | 40 (≈ 190 µM) | 40 (≈ 190 µM) |  |  |  |  |  |  |
| CCCC(=O)OCCc1ccc(O)c(O)c1 [HYDROXYTYROSOL BUTANOATE] | > 100 | 100 (≈ 446 µM) | > 100 | > 100 | > 100 | > 100 | 100 (≈ 446 µM) | > 100 | > 100 | 100 (≈ 446 µM) | 100 (≈ 446 µM) |  |  |  |  |  |  |
| CCCCC(=O)OCCc1ccc(O)c(O)c1 | 25 (≈ 105 µM) | 25 (≈ 105 µM) | > 25 | > 25 | > 25 | > 25 | 25 (≈ 105 µM) | > 25 | > 25 | 25 (≈ 105 µM) |  |  |  |  |  |  |  |
| COC(=O)CCc1ccc(O)c(O)c1 | > 100 | 100 (≈ 510 µM) | > 100 | > 100 | > 100 | 100 (≈ 510 µM) | 100 (≈ 510 µM) | > 100 | > 100 | 100 (≈ 510 µM) | > 100 |  |  |  |  |  |  |
| CCOC(=O)CCc1ccc(O)c(O)c1 | 15 (≈ 71.4 µM) | 75 (≈ 357 µM) | > 75 | 20 (≈ 95.1 µM) | > 75 | 40 (≈ 190 µM) | 40 (≈ 190 µM) | > 40 | > 40 | 40 (≈ 190 µM) | 60 (≈ 285 µM) | inactive | Active | inactive | inactive | Active | inactive |
| CCCCOC(=O)CCc1ccc(O)c(O)c1 | > 200 | 200 (≈ 839 µM) | > 200 | 100 (≈ 420 µM) | > 200 | 25 (≈ 105 µM) | 200 (≈ 839 µM) | > 200 | > 200 | 100 (≈ 420 µM) | > 200 |  |  |  |  |  |  |

From ChEMBL document CHEMBL3603777, “Carbon nanotubes supported tyrosinase in the synthesis of lipophilic hydroxytyrosol and dihydrocaffeoyl catechols with antiviral activity against DNA and RNA viruses” (Bioorg Med Chem, 2015)
